ChEMBL document CHEMBL3046812, “Synthesis, fungicidal activity, and 3D-QSAR of pyridazinone-substituted 1,3,4-oxadiazoles and 1,3,4-thiadiazoles” (2002)

Test system: Puccinia recondita
Experiment: Antifungal activity against Puccinia recondita infected wheat leaves after 10 days relative to triadimefon
Assay type: functional
Outline: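 Wheat leaves inoculated with Puccinia recondita uredospores mixed 1:10 with talcum powder, held 24 h in a moist chamber, then sprayed once dry with 0.001 M compound solutions in water/DMF (5:1, with Sorpal-144). Plants kept in greenhouse; percent disease control versus untreated pots scored 10 days after treatment. Three replicates; triadimefon reference tested at 100 ppm under identical conditions.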

For `Cc1cc(=O)c(-c2nnc(Nc3cccc(C(F)(F)F)c3)s2)nn1-c1ccccc1Cl`, which “inhibition (INH)” value is on record?
The value was 0.7%.

For `Cc1cc(=O)c(-c2nnc(Nc3ccccc3F)s2)nn1-c1ccccc1Cl`, which “inhibition (INH)” value is on record?
The value was 0.1%.

For `Cc1cc(=O)c(-c2nnc(Nc3ccccc3)s2)nn1-c1ccccc1Cl`, which “inhibition (INH)” value is on record?
The value was 0.1%.

With `Cc1cc(=O)c(-c2nnc(Nc3ccccc3F)s2)nn1-c1ccccc1` as the compound, how does the “inhibition (INH)” value read?
Its value is 0.5%.

For `Cc1cc(=O)c(-c2nnc(Nc3cccc(C(F)(F)F)c3)s2)nn1-c1ccccc1`, which “inhibition (INH)” value is on record?
Its value is 0.6%.

For `Cc1cc(=O)c(-c2nnc(Nc3cccc(C(F)(F)F)c3)s2)nn1-c1c(Cl)cccc1Cl`, which “inhibition (INH)” value is on record?
Its value is 0.5%.

`Cc1cc(=O)c(-c2nnc(Nc3ccccc3F)s2)nn1-c1c(Cl)cccc1Cl` was tested. Which “inhibition (INH)” value did it give?
The value was 0.3%.

How did the “inhibition (INH)” value turn out when `Cc1cc(=O)c(-c2nnc(Nc3cccc(C(F)(F)F)c3)s2)nn1-c1ccc(Cl)cc1` was run?
The value was 0.6%.

With `Cc1cc(=O)c(-c2nnc(Nc3ccccc3F)s2)nn1-c1ccc(Cl)cc1` as the compound, how does the “inhibition (INH)” value read?
The value was 0.5%.

For `Cc1cc(=O)c(-c2nnc(Nc3ccccc3F)s2)nn1-c1cc(Cl)c(Cl)cc1Cl`, which “inhibition (INH)” value is on record?
Its value is 0.6%.

How did the “inhibition (INH)” value turn out when `Cc1cc(=O)c(-c2nnc(Nc3cccc(C(F)(F)F)c3)s2)nn1-c1cc(Cl)c(Cl)cc1Cl` was run?
Its value is 0.7%.

Which “inhibition (INH)” value does the source give for `Cc1ccc(-n2nc(-c3nnc(Nc4cccc(C(F)(F)F)c4)s3)c(=O)cc2C)c(C)c1` here?
Its value is 0.9%.

With `Cc1ccc(-n2nc(-c3nnc(Nc4ccccc4F)s3)c(=O)cc2C)c(C)c1` as the compound, how does the “inhibition (INH)” value read?
Its value is 0.9%.

With `Cc1cc(=O)c(-c2nnc(Nc3ccccc3F)s2)nn1-c1ccc(Cl)cc1Cl` as the compound, how does the “inhibition (INH)” value read?
Its value is 0.8%.

`Cc1cc(=O)c(-c2nnc(Nc3cccc(C(F)(F)F)c3)s2)nn1-c1ccc(Cl)cc1Cl` was tested. Which “inhibition (INH)” value did it give?
The value was 0.9%.

With `Cc1cc(=O)c(-c2nnc(Nc3ccccc3)s2)nn1-c1ccc(Cl)cc1Cl` as the compound, how does the “inhibition (INH)” value read?
Its value is 0.2%.

`Cc1cc(=O)c(-c2nnc(Nc3cccc(C(F)(F)F)c3)o2)nn1-c1ccccc1Cl` was tested. Which “inhibition (INH)” value did it give?
The value was 0.9%.

For `Cc1cc(=O)c(-c2nnc(Nc3ccccc3F)o2)nn1-c1ccccc1Cl`, which “inhibition (INH)” value is on record?
Its value is 0.8%.

How did the “inhibition (INH)” value turn out when `Cc1cc(=O)c(-c2nnc(Nc3ccccc3)o2)nn1-c1ccccc1Cl` was run?
Its value is 0.1%.

With `Cc1cc(=O)c(-c2nnc(Nc3ccccc3F)o2)nn1-c1ccccc1` as the compound, how does the “inhibition (INH)” value read?
Its value is 0.9%.

How did the “inhibition (INH)” value turn out when `Cc1cc(=O)c(-c2nnc(Nc3ccccc3F)o2)nn1-c1c(Cl)cccc1Cl` was run?
The value was 0.8%.

`Cc1cc(=O)c(-c2nnc(Nc3cccc(C(F)(F)F)c3)o2)nn1-c1ccc(Cl)cc1` was tested. Which “inhibition (INH)” value did it give?
Its value is 0.9%.

For `Cc1cc(=O)c(-c2nnc(Nc3ccccc3F)o2)nn1-c1ccc(Cl)cc1`, which “inhibition (INH)” value is on record?
Its value is 0.7%.

`Cc1cc(=O)c(-c2nnc(Nc3ccccc3F)o2)nn1-c1cc(Cl)c(Cl)cc1Cl` was tested. Which “inhibition (INH)” value did it give?
The value was 0.9%.

For `Cc1ccc(-n2nc(-c3nnc(Nc4cccc(C(F)(F)F)c4)o3)c(=O)cc2C)c(C)c1`, which “inhibition (INH)” value is on record?
The value was 0.7%.

Which “inhibition (INH)” value does the source give for `Cc1ccc(-n2nc(-c3nnc(Nc4ccccc4F)o3)c(=O)cc2C)c(C)c1` here?
Its value is 0.8%.

`COc1ccc(Nc2nnc(-c3nn(-c4ccc(Cl)cc4)c(C)cc3=O)o2)cc1` was tested. Which “inhibition (INH)” value did it give?
The value was 0.8%.
